Among all 2,500 compounds or so, about 460 (18%) were called active.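 The calls were made as follows: active = mean activation above a cutoff of low control average plus 3 SD from the earlier screen (cut at about 12% in these data); inactive = the rest.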 A selection follows.
Test: compound fluorescence interference without thin filaments, confirmation, artefact control for cardiac RTF calcium sensitizer project, biochemical (AID 504382)
Conditions: IANBD fluorescence interference counterscreen, buffer, EC20 Ca2+; at 7.2 µM; active compounds read high; scaled: EC20 calcium 0, EC100 calcium 100
In short: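 Medium: MOPS buffer, 190 mM, with KCl, MgCl2, EGTA, NTA, DTT, pH 7.20; Dosing: one dose of 7.2 µM, 0.7% DMSO; Probe or stimulus: calcium at EC20 level, 0.472 mM final; Incubation: 15 min, 25 °C; Evaluation: compound fluorescence interference relative to control well signal range; Signal: fluorescence, 480/540 nm.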

Structure (SMILES) | fluorescence artifact activation
CCn1c(Cc2ccccc2)nnc1SCC(=O)OC(C)C | 0.3% (inactive)
CC1=CC2=NC(=O)/C(=C\c3ccc(-c4cccc(Cl)c4)o3)C(=N)N2O1 | 7.64% (inactive)
COc1ccc(CN=C2NC(=O)CC(C(=O)Nc3ccc(F)cc3)S2)cc1 (centres undefined) | 1.74% (inactive)
O=C(Oc1ccc2ccc(=O)oc2c1)c1cccs1 | 0.02% (inactive)
O=C(Cc1c(F)cccc1Cl)Nc1nccs1 | 0.01% (inactive)
COc1ccc(C2NN=C(c3c[nH]c4ccccc34)C2O)cc1 (centres undefined) | 8.63% (inactive)
CN(C)C(=O)CN1C(=O)C2CCCCN2C(=O)c2ccccc21 (centres undefined) | 0.04% (inactive)
CN(C)c1ccc(/C=C/c2nc3ccccc3c(=O)n2-c2ccc(C(=O)O)cc2)cc1 | 0.13% (inactive)
Cc1ccc2nc3nc(NCC4CCCO4)c(C(=O)NC4CCCC4)cc3c(=O)n2c1 (centres undefined) | 0.12% (inactive)
COCCN1C(=O)N[C@@H](c2cccc(C(F)(F)F)c2)C(C(=O)OC)=C1C | 13.5% (active)
COc1ccccc1-c1nnc(SCC(=O)Nc2ccc3[nH]c(=O)[nH]c3c2)n1N | -0.06% (inactive)
CCN1C(=O)/C(=C/c2ccc(N3CCCC3)cc2)NC1=S | 0.26% (inactive)
CC(C)(C)OC(=O)N1CC=C2C(C#N)=C(N)C(C#N)(C#N)C(c3cccs3)C2C1 (centres undefined) | -0.03% (inactive)
CCOc1ccc(N2C(=O)CC(SCc3nc4ccccc4[nH]3)C2=O)cc1 (centres undefined) | 0.12% (inactive)
CC1(c2cccc(Br)c2)NC(=O)NC1=O (centres undefined) | 16.7% (active)
CCCCOc1[nH]c2nc(-c3ccco3)n(Cc3ccco3)c(=N)c2c1C#N | 0.23% (inactive)
Cc1ccc(NC(=O)c2cc(S(=O)(=O)N3CCCCC3)ccc2N2CCOCC2)cc1S(=O)(=O)N(C)C | 0.83% (inactive)
CCN1/C(=C/c2ccc3cc(C)ccc3[n+]2CC)Sc2ccccc21 | 15.3% (active)
O=C(NCC1CC1)c1cccc2c1C(=O)c1ccc(N3CCCC3)cc1S2(=O)=O | 69.4% (active)
O=C(NCc1ccccc1)C1(c2cccc(F)c2)CCCC1 | 0.26% (inactive)
Cc1ccccc1Cn1cccc1/C=C1/C(=N)N2C=CSC2=NC1=O | 0.51% (inactive)
COc1ccc2cc(C(=O)N/N=C/c3sc4ccccc4c3O)ccc2c1 | 93.2% (active)
CC(=O)c1ccc(NC(=O)C2CCCN(S(=O)(=O)c3c(C)[nH]c(=O)[nH]c3=O)C2)cc1 (centres undefined) | 20.3% (active)
CCOC(=O)c1cc2c(s1)-c1ccccc1CC2 | 0.55% (inactive)
CCN(CC)Cc1c(O)ccc2c1O/C(=C\C=C\c1ccccc1)C2=O | 0.87% (inactive)

Structure (SMILES) | fluorescence artifact activation
COc1cc(OC)c(OC)cc1/C=C1/Cc2ccccc2C1=O | -0.02% (inactive)
Cc1cc(S(=O)(=O)N2CCCC(C(=O)Nc3ccc(C(=O)O)cc3)C2)ccc1Cl (centres undefined) | 1.39% (inactive)
O=C1CCC/C(=N/NC(=O)c2sc3ccccc3c2Cl)C1 | 0.36% (inactive)
Nc1nc(SCC(=O)Nc2ccc(Cl)cc2)[nH]c(=O)c1-c1ccccc1 | 0.2% (inactive)
Cc1ccc(C)c(OCCN2C(=O)NC3(CCc4ccccc4C3)C2=O)c1 (centres undefined) | 0.24% (inactive)
C/C(=C\C=C(C#N)C#N)c1cc(C#N)c(N)o1 | 3.09% (inactive)
Cc1cc(NC(=O)CCC(=O)N(CCC(C)C)C(C(=O)NC2CCCC2)c2cccnc2)no1 (centres undefined) | 0% (inactive)
Cc1ncn(C23CC4CC(CC(C4)C2)C3)n1 | 0% (inactive)
Cc1ccc2c(C(=O)CN3CCC(C(N)=O)CC3)c(C)[nH]c2c1 | 9.54% (inactive)
Cc1cc(/C=C2/NC(=O)N(Cc3ccccc3F)C2=O)c(C)n1C | 5.71% (inactive)
O=S(=O)(Nc1nc2ccccc2nc1NCCO)c1cccc(Cl)c1 | 57.1% (active)
O=C(Nc1ccc(S(=O)(=O)Nc2ncccn2)cc1)c1nn(Cc2ccccc2)c(=O)c2ccccc12 | 303% (active)
O/C(=C\c1nc2ccccc2[nH]1)c1cccs1 | 0% (inactive)
COc1ccccc1N1C(=O)C2C(C(=O)c3ccccc3)=NN(c3ccccc3)C2C1=O (centres undefined) | 1.87% (inactive)
COc1cccc(/C(O)=C/c2nc3ccc(C(=O)NCCc4cccc(C)c4)cc3[nH]c2=O)c1 | 0.04% (inactive)
O=C(Nc1ccccc1)c1ccc(NCCc2ccccc2)c([N+](=O)[O-])c1 | 0.33% (inactive)
O=C(Nc1nc2c(s1)CN(Cc1ccccc1)CC2)c1cccc(S(=O)(=O)N2CCc3ccccc32)c1 | -0.03% (inactive)
Cc1ccccc1N(CC(N)=O)S(C)(=O)=O | -0.02% (inactive)
COc1ccc(-n2nc3c(N4CCC(C(=O)N5CCC(C)CC5)CC4)nnc(C)c3c2C)cc1 | 0.01% (inactive)
Cc1ccc(SCC(=O)c2sc(-c3ccccc3)nc2C)cc1 | 10.1% (inactive)
CCCCOC(=O)Cn1c2ccc(OC)cc2c2nc3ccccc3nc21 | 0.92% (inactive)
Cc1cc(O)c(CN(C)C)c2c1C(=O)/C(=C/c1ccco1)O2 | 0% (inactive)
O=C(c1cc(Cl)ccc1O)N1CCN(S(=O)(=O)c2cccs2)CC1 | 114% (active)
O=C1c2cccc3c(N4CCCCC4)ccc(c23)C(=O)N1c1cccc(O)c1 | 6.35% (inactive)
O=c1oc2ccccc2cc1-c1nc(-c2cccs2)cs1 | -0.04% (inactive)

Structure (SMILES) | fluorescence artifact activation
CCc1ccccc1SCc1noc(C(=O)NCC2CCCO2)c1C(=O)O (centres undefined) | 0.19% (inactive)
CCOc1ccccc1C(=O)NN1C(=O)CCC1=O | 3.75% (inactive)
O=[n+]1c2c(n([O-])c3cc(F)c(N4CCCC4)cc31)CCCC2 | 50.2% (active)
COc1cc2c3nnc(-c4ccc(F)cc4)c-3cn(Cc3cccc(F)c3)c2cc1OC | 124% (active)
COc1cc(OC)c(C(=O)OC(C)C(=O)Nc2cccc(C(F)(F)F)c2)cc1OC (centres undefined) | 1.83% (inactive)
Cn1c(NC(=O)C[n+]2cc(-c3ccc(Cl)cc3)n3c2CCC3)cc(=O)n(C)c1=O | 1.86% (inactive)
CCCCn1c(N)c(N(CC(C)C)C(=O)Cc2ccc(S(=O)(=O)N3CCOCC3)s2)c(=O)[nH]c1=O | 3.01% (inactive)
CCOC(=O)CSc1nc2c(c(=O)n(C)c(=O)n2C)n1Cc1ccccc1F | 502% (active)
Cc1cc(C)n(CC(O)COc2ccccc2)n1 (centres undefined) | 0.59% (inactive)
O=C(NCCOc1ccccc1Cl)C(=O)Nc1ccccc1 | 0.07% (inactive)
O=S(=O)(c1ccc(F)cc1)N1CCN(CCOc2ccccc2)CC1 | 361% (active)
COc1ccccc1N=C1NC(=O)/C(=C/c2ccc(N(C)C)cc2)S1 | 0.13% (inactive)
CN1CC=C2C(C#N)=C(N)C(C#N)(C#N)C(CCc3ccccc3)C2C1 (centres undefined) | 12.7% (active)
N#C/C(=C/c1ccc(N2CCOCC2)o1)c1ccc(Cl)cc1 | 0% (inactive)
Cc1nc(-c2ccc(C#N)cc2)cs1 | -0.01% (inactive)
O=C(Nc1ccc(S(=O)(=O)Nc2ncccn2)cc1)C1CC(=O)N(c2ccccc2)C1 (centres undefined) | -0.09% (inactive)
CCOc1ccc(C2CC(c3c(O)c4ccccc4oc3=O)=NN2c2ccccc2)cc1OC (centres undefined) | 5.17% (inactive)
O=S(=O)(O)c1nc2ccccc2n1Cc1ccccc1 | 16.5% (active)
O=C(CCN1C(=O)/C(=C/c2cccs2)SC1=S)NNC(=O)c1cccc(O)c1 | -0.08% (inactive)
CCNc1cccc2c1C(=O)N(C)C2=O | 0.15% (inactive)
COc1ccc2[nH]c3c(c2c1)CCN1C(=O)C(CC(=O)NCCCn2ccnc2)C[C@H](C(=O)N2CCCCC2)[C@@]31C (some centres undefined) | -0.02% (inactive)
CC(Oc1ccc(F)cc1)C(=O)Nc1sc2c(c1C(=O)NCc1cccnc1)CCCC2 (centres undefined) | 9.94% (inactive)
CC1(C)C2CCC(C2)C1(C)N=C1OC(CCl)CS1 (centres undefined) | 1.52% (inactive)
COc1cccc(F)c1C(=O)NC(=O)Nc1ccc2nc(C)oc2c1 | 42.8% (active)
CN1CCCN(Cc2cccc3ccccc23)CC1 | 0.24% (inactive)

Structure (SMILES) | fluorescence artifact activation
Cc1c(O)c2c3c(cccc3c1O)C(=O)N(c1ccccc1)C2=O | 6.04% (inactive)
CC(C)(CO)NCC#Cc1ccccc1 | -0.01% (inactive)
Cc1cc(C)nc(SCCCNCc2ccc(Br)cc2)n1 | -0.01% (inactive)
O=C(CCCN1C(=O)c2ccccc2C1=O)Nc1ccc(S(=O)(=O)N2CCCCC2)cc1 | 0.02% (inactive)
COc1ccc(OCC(=O)OCCNC(=O)c2cccnc2)cc1 | 0.14% (inactive)
O=C(N1CCOCC1)N1CCN(c2ccc(F)cc2)CC1 | 0.02% (inactive)
CCOC(=O)NC1(C(F)(F)F)C(=O)NC(C)=C1C(=O)OC (centres undefined) | 5.24% (inactive)
N=c1c2c(ncn1Cc1ccco1)Oc1cc(O)ccc1C2c1ccccc1 (centres undefined) | 20% (active)
CC1CCN(c2ccc3c(c2)S(=O)(=O)c2cccc(C(=O)NCc4cccc(F)c4)c2C3=O)CC1 | 0.09% (inactive)
COc1cccc(CNC(=O)CN(C)S(=O)(=O)c2cnc[nH]2)c1 | 41.4% (active)
O=C(CN1C(=O)NC2(CCCCC2)C1=O)Nc1ccccc1Cl | 0.05% (inactive)
COc1cc(C(=O)Oc2ccccc2/C=N/NC(=O)c2ccc(Cl)cc2)cc(OC)c1OC | 11.5% (inactive)
CN1CC=C2C(C#N)=C(N)C(C#N)(C#N)C(c3ccsc3)C2C1 (centres undefined) | 0.22% (inactive)
CCOc1ccccc1N1CCN(CC(=O)c2c(N)n(C)c(=O)n(C)c2=O)CC1 | 2.53% (inactive)
O=C(N/N=C/c1cc([N+](=O)[O-])ccc1N1CCNCC1)c1ccc([N+](=O)[O-])cc1 | 5.53% (inactive)
COc1ccc(Sc2ccc(-c3nc4cnccn4c3NC3CCCCC3)cc2OC)cc1 | 0.04% (inactive)
Cc1ccc(-c2nc(N)sc2CC(=O)OCC(=O)NCCC(C)C)cc1 | 2.4% (inactive)
C=C(C)c1cccc(C(C)(C)NC(=O)Nc2cccnc2)c1 | 5% (inactive)
O=[N+]([O-])c1ccc(NN=Cc2cccc3ccccc23)nc1 | 7.52% (inactive)
CC(C)c1ccc(NS(=O)(=O)c2cccc3cccnc23)cc1 | 168% (active)
N#CC1=C(N)SC(N)=C(C#N)C1c1cccc(O)c1 | 0.07% (inactive)
CN(C)/C=C/C(=O)c1ccc(Br)s1 | 0.3% (inactive)
CCCN1C(=O)c2ccccc2NC1c1ccc(O)c(OCC)c1 (centres undefined) | 2.14% (inactive)
COC(=O)c1ccc(NC(=O)c2snnc2-c2ccccc2)cc1 | 1.82% (inactive)
